Reference: ChEMBL document CHEMBL4665831, “Ultrapotent Inhibitor of Clostridioides difficile Growth, Which Suppresses Recurrence In Vivo” (J Med Chem, 2020)

Columns and labels:
Clostridioides difficile [1] = experiment: Antimicrobial activity against Clostridioides difficile NR-13435 isolate 9 assessed as reduction in microbial growth after 48 hrs by broth microdilution method; format: functional
Summary of the method: (§1)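 Broth microdilution: a 0.5 McFarland suspension was diluted in brain heart infusion supplemented (BHIS) broth to ~5 × 10^5 CFU/mL. Agents were serially diluted and plates incubated anaerobically at 37°C for 48 h.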

Clostridioides difficile [2] = experiment: Antimicrobial activity against Clostridioides difficile ATCC 43255 assessed as reduction in microbial growth after 48 hrs by broth microdilution method; format: functional; summary of the method: as §1
Enterococcus faecium = experiment: Antimicrobial activity against vancomycin-resistant Enterococcus faecium ATCC 700221 assessed as reduction in microbial growth after 48 hrs by CLSI based broth microdilution method; format: functional
Summary of the method: (§2)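 CLSI broth microdilution: strains were grown aerobically overnight on tryptone soy agar at 37°C. A 0.5 McFarland suspension was diluted to ~5 × 10^5 CFU/mL in cation-adjusted Mueller-Hinton broth (E. coli) or tryptone soy broth (enterococci), and agents were serially diluted.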

Enterococcus faecalis = experiment: Antimicrobial activity against vancomycin-resistant Enterococcus […] ATCC 51299 assessed as reduction in microbial growth after 48 hrs by CLSI based broth microdilution method; format: functional; summary of the method: as §2
Clostridioides difficile [3] = experiment: Potency index, ratio of vancomycin MIC to test compound MIC for antibacterial activity against Clostridioides difficile NR-13432 isolate 6; format: functional
Clostridioides difficile [4] = experiment: Potency index, ratio of vancomycin MIC to test compound MIC for antibacterial activity against Clostridioides difficile NR-13435 isolate 9; format: functional
Clostridioides difficile [5] = experiment: Potency index, ratio of vancomycin MIC to test compound MIC for antibacterial activity against Clostridioides difficile NR-32883 P2; format: functional
Clostridioides difficile [6] = experiment: Potency index, ratio of vancomycin MIC to test compound MIC for antibacterial activity against Clostridioides difficile NR-32891 P13; format: functional
Clostridioides difficile [7] = experiment: Potency index, ratio of vancomycin MIC to test compound MIC for antibacterial activity against Clostridioides difficile NR-32895 P19; format: functional
Clostridioides difficile [8] = experiment: Potency index, ratio of vancomycin MIC to test compound MIC for antibacterial activity against Clostridioides difficile ATCC 43255; format: functional
Caco-2 = experiment: Cytotoxicity against human Caco-2 cells assessed as reduction in cell viability at >64 ug/ml after 2 hrs by MTS assay; format: cell-based; settings: caco-2, 2 h, dose >64 µg/ml
Summary of the method: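 Caco-2 cells were exposed to compound for 2 h, then to MTS reagent for 4 h, and absorbance was read at 490 nm. Testing was in triplicate, and viability was expressed as percent of DMSO-treated cells.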

[9] = Selectivity ratio of cytotoxicity against human Caco-2 cells to MIC for antibacterial against clostridioides difficile ATCC BAA 1801; format: toxicity, cell-based
[10] = Apparent permeability across apical to basolateral side in human Caco-2 cells; format: ADME, cell-based
Summary of the method: (§3)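 Bidirectional Caco-2 monolayer transport was run by a contract lab. Papp = (V_R·C_R,end/Δt)·1/[A·(C_D,mid − C_R,mid)]. Donor mid-point is the mean of the 0-min and end donor concentrations; receiver mid-point is half the end receiver concentration. Concentrations were taken as LC peak areas.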

[11] = Apparent permeability across basolateral to apical side in human Caco-2 cells; format: ADME, cell-based; summary of the method: as §3
Lactobacillus gasseri = experiment: Antibacterial activity against Lactobacillus gasseri HM-400 assessed as reduction in microbial growth after 48 hrs by broth microdilution method
Summary of the method: (§4)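 Gut commensal MICs by broth microdilution: a 0.5 McFarland suspension was diluted to ~5 × 10^5 CFU/mL in BHIS broth (Bacteroides) or MRS broth (Lactobacillus). Agents were serially diluted and incubated 48 h at 37°C. MIC was read by visual inspection of growth.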

Lactobacillus crispatus [12] = experiment: Antibacterial activity against Lactobacillus crispatus HM-103 assessed as reduction in microbial growth after 48 hrs by broth microdilution method; summary of the method: as §4
Lactobacillus crispatus [13] = experiment: Antibacterial activity against Lactobacillus crispatus HM-371 assessed as reduction in microbial growth after 48 hrs by broth microdilution method; summary of the method: as §4
Bacteroides fragilis = experiment: Antibacterial activity against Bacteroides fragilis HM-709 assessed as reduction in microbial growth after 48 hrs by broth microdilution method; format: organism-based; summary of the method: as §4
Clostridioides difficile [14] = experiment: Antimicrobial activity against Clostridioides difficile ATCC 43255 assessed as drug resistance by measuring frequency of mutation at 15 times of MIC after 48 hrs; format: functional
Clostridioides difficile [15] = experiment: Antibacterial activity against Clostridioides difficile ATCC 43255 infected in CDI mouse model assessed as survival rate at 50 mg/kg, po for 5 days relative to control; format: functional; settings: ATCC 43255, po, 120 h, time 5 day
[16] = Selectivity ratio of MIC for antibacterial activity against Bacteroides fragilis HM-711 to antibacterial activity against Clostridioides difficile NR-32883 P2; format: ADME
[17] = Selectivity ratio of MIC for antibacterial activity against Bacteroides fragilis HM-711 to antibacterial activity against Clostridioides difficile NR-32891 P13; format: ADME
[18] = Selectivity ratio of MIC for antibacterial activity against Bacteroides fragilis HM-711 to antibacterial activity against Clostridioides difficile NR-32904 P30; format: ADME
[19] = Selectivity ratio of MIC for antibacterial activity against Bacteroides fragilis HM-711 to antibacterial activity against Clostridioides difficile ATCC 43255; format: ADME
[20] = Selectivity ratio of MIC for antibacterial activity against Bacteroides fragilis HM-709 to antibacterial activity against Clostridioides difficile NR-13432 isolate 6; format: ADME
[21] = Selectivity ratio of MIC for antibacterial activity against Bacteroides fragilis HM-709 to antibacterial activity against Clostridioides difficile NR-13435 isolate 9; format: ADME
[22] = Selectivity ratio of MIC for antibacterial activity against Bacteroides fragilis HM-709 to antibacterial activity against Clostridioides difficile NR-32891 P13; format: ADME
[23] = Selectivity ratio of MIC for antibacterial activity against Bacteroides fragilis HM-709 to antibacterial activity against Clostridioides difficile NR-32895 P19; format: ADME
[24] = Selectivity ratio of MIC for antibacterial activity against Bacteroides fragilis HM-709 to antibacterial activity against Clostridioides difficile NR-32904 P30; format: ADME
[25] = Selectivity ratio of MIC for antibacterial activity against Bacteroides fragilis HM-709 to antibacterial activity against Clostridioides difficile ATCC 43255; format: ADME
[26] = Selectivity ratio of MIC for antibacterial activity against Bacteroides dorei HM-719 to antibacterial activity against Clostridioides difficile NR-13432 isolate 6; format: ADME
[27] = Selectivity ratio of MIC for antibacterial activity against Bacteroides dorei HM-719 to antibacterial activity against Clostridioides difficile NR-13435 isolate 9; format: ADME
[28] = Selectivity ratio of MIC for antibacterial activity against Bacteroides dorei HM-719 to antibacterial activity against Clostridioides difficile NR-32883 P2; format: ADME
[29] = Selectivity ratio of MIC for antibacterial activity against Bacteroides dorei HM-719 to antibacterial activity against Clostridioides difficile NR-32891 P13; format: ADME
[30] = Selectivity ratio of MIC for antibacterial activity against Bacteroides dorei HM-719 to antibacterial activity against Clostridioides difficile NR-32895 P19; format: ADME
[31] = Selectivity ratio of MIC for antibacterial activity against Bacteroides dorei HM-719 to antibacterial activity against Clostridioides difficile NR-32904 P30; format: ADME

Compound O=C(Nc1nnc(-c2cc(Cl)cc(Cl)c2)o1)c1ccc(SC(F)(F)F)cc1 has an MIC (Clostridioides difficile [1]) of 0.007 µM, an MIC (Clostridioides difficile [2]) of 0.04 µM and an MIC (Enterococcus faecium) of 0.29 µM. It also gave an MIC (Enterococcus faecalis) of 0.14 µM, a Ratio (Clostridioides difficile [3]) of 2.5 and a Ratio (Clostridioides difficile [4]) of 2.5. The Ratio (Clostridioides difficile [5]) was 2.5, the Ratio (Clostridioides difficile [6]) was 2.5 and the Ratio (Clostridioides difficile [7]) was 2.5. For the same compound, the Ratio (Clostridioides difficile [8]) was 2.5, the Activity (Caco-2) was “Non-Toxic” and the Selectivity ratio [9] was greater than 9000. The Papp [10] was 0.2 10^-6 cm/s, the Papp [11] was 0.1 10^-6 cm/s and the MIC (Lactobacillus gasseri) was 36.8 µM. For the same compound, the MIC (Lactobacillus crispatus [12]) was 36.8 µM, the MIC (Lactobacillus crispatus [13]) was 36.8 µM and the MIC (Bacteroides fragilis) was 2.3 µM. For the same compound, the Activity (Clostridioides difficile [14]) was <1.1 10^-9No_unit, the survival at 50 mg/kg (Clostridioides difficile [15]) was 66.7% and the Selectivity ratio [16] was 100. For the same compound, the Selectivity ratio [17] was 100, the Selectivity ratio [18] was 100 and the Selectivity ratio [19] was 100. For the same compound, the Selectivity ratio [20] was 100, the Selectivity ratio [21] was 100 and the Selectivity ratio [22] was 100. It also gave a Selectivity ratio [23] of 100, a Selectivity ratio [24] of 100 and a Selectivity ratio [25] of 100. For the same compound, the Selectivity ratio [26] was 100, the Selectivity ratio [27] was 100 and the Selectivity ratio [28] was 100. It also gave a Selectivity ratio [29] of 100, a Selectivity ratio [30] of 100 and a Selectivity ratio [31] of 100.
